In ChEMBL document CHEMBL3271988, “Nitrogen analogues of 1,4-benzoquinones. Activities against the ascitic sarcoma 180 of mice” (J Med Chem, 1978):
Activity calls are given as the source filed them. The rule behind the calls is not given here.

Key:
Sarcoma-180 [1] = test: Antitumor activity against mouse Sarcoma 180 cells allografted in Swiss mouse assessed as weight gain at 22.5 mg/kg, ip three doses were given at 24 hrs interval starting 24 hrs after allograft injection measured after 3 days relative to control; assay type: functional; conditions: route intraperitoneal
Procedure, shortened: (§1)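 Ascitic sarcoma 180 model in Swiss mice: 10^6 cells ip, then three ip doses at 24-h intervals beginning 24 h later. Mice were weighed 1 day after cell injection and again 3 days later (24 h after the third dose). Percent weight gain of treated mice was compared with saline-treated controls on the same schedule.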

Sarcoma-180 [2] = test: Antitumor activity against mouse Sarcoma 180 cells allografted in Swiss mouse assessed as survival time at 22.5 mg/kg, ip three doses were given at 24 hrs interval starting 24 hrs after allograft injection relative to control; assay type: functional; conditions: route intraperitoneal
Procedure, shortened: (§2)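 Swiss mice inoculated ip with 10^6 ascitic sarcoma 180 cells. Compound given ip daily ×3 at 24-h intervals, starting 24 h after inoculation. Controls received isotonic saline on the same schedule; 6 mice per group. Mice alive at 60 days counted as 60 days in mean survival (±SD).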

[3] = Acute toxicity in single ip dosed Swiss mouse assessed as death up to 5 days; assay type: organism-based; conditions: in vivo
Procedure, shortened: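 Male Swiss mice given one ip dose. LD50 taken as the single dose killing 50% of animals within 5 days.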

Sarcoma-180 [4] = test: Antitumor activity against mouse Sarcoma 180 cells allografted in Swiss mouse at 22.5 mg/kg, ip three doses were given at 24 hrs interval starting 24 hrs after allograft injection relative to control; assay type: functional; conditions: route intraperitoneal
Procedure, shortened: (§3)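 Swiss mice received 10^6 ascitic sarcoma 180 cells ip, then three ip doses 24 h apart starting at 24 h. Controls got isotonic salt solution on the same schedule. T/C% is mean survival time of treated over controls (6 mice per group).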

[5] = Redox potential of the compound in alcohol-water solution; conditions: buffer
[6] = Half life of the compound in water at pH 7 at 25 degC by spectrophotometry; assay type: physicochemical
Procedure, shortened: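 Compound dissolved in absolute ethanol, then diluted into 0.01 M Tris buffer brought to pH 7 with HCl, 25 °C. Absorbance at λmax followed over hours or days; log absorbance vs time fitted by least squares, rate constant and half-time taken from the slope.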

Sarcoma-180 [7] = test: Antitumor activity against mouse Sarcoma 180 cells allografted in Swiss mouse at 5 mg/kg, ip three doses were given at 24 hrs interval starting 24 hrs after allograft injection relative to control; assay type: functional; conditions: route intraperitoneal; procedure, shortened: as §3
Sarcoma-180 [8] = test: Antitumor activity against mouse Sarcoma 180 cells allografted in Swiss mouse assessed as survival at 5 mg/kg, ip three doses were given at 24 hrs interval starting 24 hrs after allograft injection measured after 5 days; assay type: functional, organism-based; parameters: dose 5 mg/kg
Procedure, shortened: (§4)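 Swiss mice were injected ip with 10^6 ascitic sarcoma 180 cells. Three daily ip doses followed, the first 24 h after cell injection. The read-out was the number of mice surviving at 5 days, out of 6 treated.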

Sarcoma-180 [9] = test: Antitumor activity against mouse Sarcoma 180 cells allografted in Swiss mouse assessed as weight gain at 5 mg/kg, ip three doses were given at 24 hrs interval starting 24 hrs after allograft injection measured after 3 days relative to control; assay type: functional; conditions: route intraperitoneal; procedure, shortened: as §1
Sarcoma-180 [10] = test: Antitumor activity against mouse Sarcoma 180 cells allografted in Swiss mouse assessed as survival time at 5 mg/kg, ip three doses were given at 24 hrs interval starting 24 hrs after allograft injection relative to control; assay type: functional; conditions: route intraperitoneal; procedure, shortened: as §2
Sarcoma-180 [11] = test: Antitumor activity against mouse Sarcoma 180 cells allografted in Swiss mouse assessed as survival at 9 mg/kg, ip three doses were given at 24 hrs interval starting 24 hrs after allograft injection measured after 5 days; assay type: functional, organism-based; parameters: dose 9 mg/kg; procedure, shortened: as §4
Sarcoma-180 [12] = test: Antitumor activity against mouse Sarcoma 180 cells allografted in Swiss mouse assessed as weight gain at 9 mg/kg, ip three doses were given at 24 hrs interval starting 24 hrs after allograft injection measured after 3 days relative to control; assay type: functional; conditions: route intraperitoneal; procedure, shortened: as §1
Sarcoma-180 [13] = test: Antitumor activity against mouse Sarcoma 180 cells allografted in Swiss mouse assessed as cure at 9 mg/kg, ip three doses were given at 24 hrs interval starting 24 hrs after allograft injection measured after 60 days; assay type: functional, organism-based; parameters: dose 9 mg/kg
Procedure, shortened: (§5)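 Swiss mice given 10^6 ascitic sarcoma 180 cells ip. Starting 24 h later, three ip doses were given 24 h apart. Controls got isotonic salt solution on the same schedule. A cure was a mouse alive with no evidence of cancer cells 60 days after cell injection, reported per 6 mice.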

Sarcoma-180 [14] = test: Antitumor activity against mouse Sarcoma 180 cells allografted in Swiss mouse assessed as survival time at 9 mg/kg, ip three doses were given at 24 hrs interval starting 24 hrs after allograft injection relative to control; assay type: functional; conditions: route intraperitoneal; procedure, shortened: as §2
Sarcoma-180 [15] = test: Antitumor activity against mouse Sarcoma 180 cells allografted in Swiss mouse at 9 mg/kg, ip three doses were given at 24 hrs interval starting 24 hrs after allograft injection relative to control; assay type: functional; conditions: route intraperitoneal
Procedure, shortened: (§6)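 Swiss mice given 10^6 ascitic sarcoma 180 cells ip; three ip doses at 24-h intervals starting 24 h later; controls received isotonic salt solution on the same schedule. […] Cures = alive without cancer cells at 60 days.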

Sarcoma-180 [16] = test: Antitumor activity against mouse Sarcoma 180 cells allografted in Swiss mouse assessed as weight gain at 200 mg/kg, ip three doses were given at 24 hrs interval starting 24 hrs after allograft injection measured after 3 days relative to control; assay type: functional; conditions: route intraperitoneal; procedure, shortened: as §1
Sarcoma-180 [17] = test: Antitumor activity against mouse Sarcoma 180 cells allografted in Swiss mouse assessed as survival at 200 mg/kg, ip three doses were given at 24 hrs interval starting 24 hrs after allograft injection measured after 5 days; assay type: functional, organism-based; parameters: dose 200 mg/kg; procedure, shortened: as §4
Sarcoma-180 [18] = test: Antitumor activity against mouse Sarcoma 180 cells allografted in Swiss mouse at 200 mg/kg, ip three doses were given at 24 hrs interval starting 24 hrs after allograft injection relative to control; assay type: functional; conditions: route intraperitoneal; procedure, shortened: as §3
Sarcoma-180 [19] = test: Antitumor activity against mouse Sarcoma 180 cells allografted in Swiss mouse assessed as survival time at 200 mg/kg, ip three doses were given at 24 hrs interval starting 24 hrs after allograft injection relative to control; assay type: functional; conditions: route intraperitoneal; procedure, shortened: as §2
Sarcoma-180 [20] = test: Antitumor activity against mouse Sarcoma 180 cells allografted in Swiss mouse at 8 mg/kg, ip three doses were given at 24 hrs interval starting 24 hrs after allograft injection relative to control; assay type: functional; conditions: route intraperitoneal; procedure, shortened: as §6
Sarcoma-180 [21] = test: Antitumor activity against mouse Sarcoma 180 cells allografted in Swiss mouse assessed as cure at 8 mg/kg, ip three doses were given at 24 hrs interval starting 24 hrs after allograft injection measured after 60 days; assay type: functional, organism-based; parameters: dose 8 mg/kg; procedure, shortened: as §5
Sarcoma-180 [22] = test: Antitumor activity against mouse Sarcoma 180 cells allografted in Swiss mouse assessed as survival at 8 mg/kg, ip three doses were given at 24 hrs interval starting 24 hrs after allograft injection measured after 5 days; assay type: functional, organism-based; parameters: dose 8 mg/kg; procedure, shortened: as §4
Sarcoma-180 [23] = test: Antitumor activity against mouse Sarcoma 180 cells allografted in Swiss mouse assessed as survival time at 8 mg/kg, ip three doses were given at 24 hrs interval starting 24 hrs after allograft injection relative to control; assay type: functional; conditions: route intraperitoneal; procedure, shortened: as §2
Sarcoma-180 [24] = test: Antitumor activity against mouse Sarcoma 180 cells allografted in Swiss mouse assessed as weight gain at 8 mg/kg, ip three doses were given at 24 hrs interval starting 24 hrs after allograft injection measured after 3 days relative to control; assay type: functional; conditions: route intraperitoneal; procedure, shortened: as §1
Sarcoma-180 [25] = test: Antitumor activity against mouse Sarcoma 180 cells allografted in Swiss mouse at 90 mg/kg, ip three doses were given at 24 hrs interval starting 24 hrs after allograft injection relative to control; assay type: functional; conditions: route intraperitoneal; procedure, shortened: as §6
Sarcoma-180 [26] = test: Antitumor activity against mouse Sarcoma 180 cells allografted in Swiss mouse assessed as survival at 90 mg/kg, ip three doses were given at 24 hrs interval starting 24 hrs after allograft injection measured after 5 days; assay type: functional, organism-based; parameters: dose 90 mg/kg; procedure, shortened: as §4
Sarcoma-180 [27] = test: Antitumor activity against mouse Sarcoma 180 cells allografted in Swiss mouse assessed as survival time at 90 mg/kg, ip three doses were given at 24 hrs interval starting 24 hrs after allograft injection relative to control; assay type: functional; conditions: route intraperitoneal; procedure, shortened: as §2
Sarcoma-180 [28] = test: Antitumor activity against mouse Sarcoma 180 cells allografted in Swiss mouse assessed as weight gain at 90 mg/kg, ip three doses were given at 24 hrs interval starting 24 hrs after allograft injection measured after 3 days relative to control; assay type: functional; conditions: route intraperitoneal; procedure, shortened: as §1

O=C1C(Br)=CC(=NCl)C=C1Br
Activity (Sarcoma-180 [1]): -25%
Survival (Sarcoma-180 [2]): 41 days
LD50 at 120 h [3]: 63 mg/kg
T/C (Sarcoma-180 [4]): 218%
Redox potential [5]: 0.665 V
half-life [6]: 23.3 h

O=C1C=CC(=NCl)C=C1
T/C (Sarcoma-180 [7]): 246%
Activity (Sarcoma-180 [8]): Active
LD50 at 120 h [3]: 12.5 mg/kg
Activity (Sarcoma-180 [9]): -6.9%
Survival (Sarcoma-180 [10]): 40.5 days
Redox potential [5]: 0.652 V
half-life [6]: 35.3 h

O=C1C(Br)=CC(=NBr)C=C1Br
Activity (Sarcoma-180 [11]): Active
Activity (Sarcoma-180 [12]): -3%
LD50 at 120 h [3]: 25 mg/kg
Activity (Sarcoma-180 [13]): inactive
Survival (Sarcoma-180 [14]): 22.8 days
Redox potential [5]: 0.678 V
T/C (Sarcoma-180 [15]): 178%
half-life [6]: 10.4 h

O=C1C=C/C(=N/O)C(I)=C1
Activity (Sarcoma-180 [16]): 0%
LD50 at 120 h [3]: 550 mg/kg
Activity (Sarcoma-180 [17]): Active
T/C (Sarcoma-180 [18]): 171%
Redox potential [5]: 0.531 V
Survival (Sarcoma-180 [19]): 23.7 days

O=C1C(Cl)=CC(=NBr)C=C1Cl
T/C (Sarcoma-180 [20]): 165%
Activity (Sarcoma-180 [21]): inactive
Activity (Sarcoma-180 [22]): Active
Survival (Sarcoma-180 [23]): 27.2 days
LD50 at 120 h [3]: 20 mg/kg
Activity (Sarcoma-180 [24]): -5.1%
half-life [6]: 3.7 h

O=C1C=C/C(=N/O)C(Cl)=C1
LD50 at 120 h [3]: 380 mg/kg
T/C (Sarcoma-180 [25]): 304%
Activity (Sarcoma-180 [26]): Active
Survival (Sarcoma-180 [27]): 39 days
Activity (Sarcoma-180 [28]): -2.4%
Redox potential [5]: 0.537 V
